For twelve compounds, IC50, Activity and viability results are on record in ChEMBL document CHEMBL1240502, “Therapeutic effects of cantharidin analogues without bridging ether oxygen on human hepatocellular carcinoma cells” (Eur J Med Chem, 2010).

The test system of series [1] is HepG2. The experiment in a line: Cytotoxicity against human HepG2 cells after 48 hrs by MTT assay. Format: functional, cell-based. The note with it: HepG2, 48 h. In short, it runs like this:
(§1)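 Cells seeded in 24-well plates at 1 × 10⁵ cells/well, allowed 12 h, then exposed to test chemical or vehicle for 48 h, in triplicate. Medium replaced with MTT in PBS (pH 7.4) for 4 h at 37 °C; formazan dissolved in DMSO and read at 540 nm. Viability = (test − background)/(control − background) × 100.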
(Tetrazolium dyes change colour on reduction, which living cells bring about.)

Series [2] deals with Hepatocyte. The series can be described thus: Cytotoxicity against rat hepatocyte cells after 48 hrs by MTT assay. Format: cell-based. In short, it runs like this: as §1
The test system of series [3] is SK-HEP1. The experiment in a line: Cytotoxicity against human SKHEP1 cells after 48 hrs by MTT assay. In kind it is functional, cell-based. The note with it: SK-HEP1, 48 h. In short, it runs like this:
as §1

For series [4], the system named is SK-HEP1. The experiment in a line: Cytotoxicity against human SKHEP1 cells at 50 uM after 48 hrs by MTT assay. Format: functional, cell-based. In short, it runs like this:
as §1

Series [5] can be described thus: Cytotoxicity against rat hepatocyte cells assessed as survival at 200 uM after 48 hrs by MTT assay. Format: cell-based. The note with it: rat hepatocytes, read-out: Activity. The method, boiled down: as §1
For series [6], the system named is HepG2. The experiment in a line: Cytotoxicity against human HepG2 cells at 50 uM after 48 hrs by MTT assay. Format: functional, cell-based. In short, it runs like this:
as §1

For series [7], the system named is Hepatocyte. The experiment in a line: Cytotoxicity against rat hepatocyte cells at 50 uM after 48 hrs by MTT assay. The note with it: hepatocytes. Format: cell-based. In short, it runs like this:
as §1

Structures are written as SMILES. The source made the active and inactive calls. No cut-off for these calls is given here. Where only a bound is given, the exact number is not on record here.

Turning to `O=C1C2C(C(=O)N1c1nccs1)[C@H]1C=C[C@@H]2CC1` (stereo partly drawn), the IC50 in the series with HepG2 [1], with Hepatocyte [2] and with SK-HEP1 [3] was more than 200 µM in each case.
With `Cc1cnc(/N=C2\OC(=O)C3C2[C@@H]2C=C[C@H]3CC2)s1` (stereo partly drawn), the outcome in the series on SK-HEP1 [4] and in the series on HepG2 [6] was Active. In addition, in series [5], the viability at 48 h, 200 µM worked out at 80%. Also, the IC50 was 92 µM in the series on HepG2 [1], more than 200 µM in the series with Hepatocyte [2] and more than 200 µM in the series on SK-HEP1 [3]. The Activity entry in the series on Hepatocyte [7] was “Non-toxic”.
For the compound `O=C1c2ccccc2C(=O)N1c1nccs1`, the IC50 with HepG2 [1], with Hepatocyte [2] and in the series on SK-HEP1 [3] was more than 200 µM each time.
Turning to `O=C1OC(=O)c2cc(Oc3ccc4c(c3)C(=O)OC4=O)ccc21`, the outcome in the series on SK-HEP1 [4] and in the series on HepG2 [6] was Active. For the same compound, the viability at 48 h, 200 µM in series [5] was found to be 80%. Also, the values for the IC50 in the series on HepG2 [1], in the series on Hepatocyte [2] and in the series on SK-HEP1 [3] were 121 µM, more than 200 µM and 199 µM, respectively. For the same compound, in the series with Hepatocyte [7], the Activity result is recorded as “Non-toxic”.
Consider `O=C1OC(=O)C2C3CCC(O3)C12` (stereo not drawn) [DEMETHYL-CANTHARIDIN], for which the IC50 in the series with HepG2 [1] was 74 µM; with Hepatocyte [2], 75 µM; in the series on SK-HEP1 [3], 126 µM.
Turning to `O=C1OC(=O)[C@H]2[C@@H]1[C@H]1C=C[C@@H]2C1`, the result with SK-HEP1 [4] and in the series with HepG2 [6] was Active. For the same compound, the viability at 48 h, 200 µM in series [5] came to 80%. Besides, the results for the IC50 in the series on HepG2 [1], in the series on Hepatocyte [2] and in the series on SK-HEP1 [3] were 62 µM, more than 200 µM and 151 µM, respectively. In addition, in the series with Hepatocyte [7], the Activity result is on record as “Non-toxic”.
Take `Cc1cnc(N2C(=O)c3ccccc3C2=O)s1`: the IC50 with HepG2 [1], in the series on Hepatocyte [2] and with SK-HEP1 [3] was more than 200 µM each time.
As to `Cc1ccc2c(c1)C(=O)N(c1nc3ccccc3s1)C2=O`, the 50% inhibitory concentration (IC50) with HepG2 [1], in the series with Hepatocyte [2] and in the series with SK-HEP1 [3] was more than 200 µM throughout.
For the compound `Cc1ccc2c(c1)C(=O)N(c1nccs1)C2=O`, the IC50 in the series with HepG2 [1], in the series with Hepatocyte [2] and in the series on SK-HEP1 [3] was more than 200 µM throughout.
For the compound `O=C1C2C(C(=O)N1c1nc3ccccc3s1)[C@H]1C=C[C@@H]2CC1` (stereo partly drawn), the IC50 in the series on HepG2 [1], in the series with Hepatocyte [2] and in the series with SK-HEP1 [3] was more than 200 µM throughout.
`C[C@@]12C(=O)OC(=O)[C@]1(C)[C@H]1CC[C@@H]2O1` [CANTHARIDIN]: the IC50 came to 11 µM in the series with HepG2 [1], 21 µM with Hepatocyte [2] and 34 µM in the series on SK-HEP1 [3].
On the same counts, the results for `Cc1cnc(N2C(=O)C3C(C2=O)[C@H]2C=C[C@@H]3CC2)s1` (stereo partly drawn) are more than 200 µM, more than 200 µM and more than 200 µM.

Broadly, the IC50 is the concentration that inhibits the measured activity by half.
